pIC50: −log10 of the molar value. Calls of active or inactive are those of the source. The rule behind the calls is not given here.
Assays:
Trypanosoma cruzi [1] = experiment: Antitrypanosomal activity against Trypanosoma cruzi; type: functional, organism-based
Cruzipain [2] = biological target: T1, Cruzipain (Trypanosoma cruzi, UniProt P25779); experiment: (§1) Inhibition of Trypanosoma cruzi recombinant cruzain using Z-FR-AMC as substrate at 20 uM preincubated for 10 mins before substrate addition
T1 sequence (P25779 whole entry): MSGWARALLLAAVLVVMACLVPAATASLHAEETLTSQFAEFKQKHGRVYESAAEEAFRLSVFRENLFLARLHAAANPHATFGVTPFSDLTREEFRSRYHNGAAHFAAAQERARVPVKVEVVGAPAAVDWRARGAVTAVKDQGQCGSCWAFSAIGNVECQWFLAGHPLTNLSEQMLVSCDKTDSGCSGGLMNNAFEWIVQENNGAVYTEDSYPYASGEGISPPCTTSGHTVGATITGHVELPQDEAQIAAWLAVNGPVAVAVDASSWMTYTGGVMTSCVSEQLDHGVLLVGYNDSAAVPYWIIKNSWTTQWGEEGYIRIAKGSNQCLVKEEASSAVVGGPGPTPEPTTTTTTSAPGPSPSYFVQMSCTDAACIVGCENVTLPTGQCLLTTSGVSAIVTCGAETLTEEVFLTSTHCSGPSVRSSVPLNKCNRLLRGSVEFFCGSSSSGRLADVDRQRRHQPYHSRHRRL

[3] = biological target: Cruzipain (Trypanosoma cruzi) (UniProt P25779); experiment: as §1
Sequence of Cruzipain (Trypanosoma cruzi) (P25779 123-467 limits assumed): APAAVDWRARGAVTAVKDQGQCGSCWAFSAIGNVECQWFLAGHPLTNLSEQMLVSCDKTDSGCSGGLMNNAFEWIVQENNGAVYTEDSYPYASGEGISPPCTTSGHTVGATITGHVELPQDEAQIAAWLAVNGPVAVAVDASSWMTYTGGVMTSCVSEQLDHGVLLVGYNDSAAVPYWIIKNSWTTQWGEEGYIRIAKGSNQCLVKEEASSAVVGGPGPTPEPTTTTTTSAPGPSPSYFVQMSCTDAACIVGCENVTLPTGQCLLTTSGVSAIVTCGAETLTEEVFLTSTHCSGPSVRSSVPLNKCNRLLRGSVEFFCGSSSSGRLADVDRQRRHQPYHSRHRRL

Trypanosoma cruzi [4] = experiment: Antitrypanosomal activity against trypomastigotes of Trypanosoma cruzi Y infected in LLC-MK2 cells assessed as parasite motility after 24 hrs; type: functional, organism-based; details: LLC-MK2, 24 h
Outline: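 Y strain bloodstream trypomastigotes taken from LLC-MK2 culture supernatant, 4 × 10⁵ cells/well. Five compound concentrations (DMSO), triplicate, 24 h at 37 °C, 5% CO₂. Viable parasites judged by motility in a Neubauer chamber. Inhibition calculated relative to untreated culture; IC50 by nonlinear regression.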

[5] = Cytotoxicity against BALB/c mouse splenocytes assessed as highest nontoxic concentration by measuring [3H]-thymidine incorporation after 24 hrs by beta-radiation counting; type: cell-based, Splenocyte; details: for MNTC at 24 h: mouse, splenocytes, read-out: Activity; for highest nontoxic concentration: Mus musculus, Splenocyte, read-out: IC50
Outline: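 BALB/c splenocytes, 5 × 10⁶ cells/well in RPMI-1640 with 10% FBS. Compound in DMSO at 1.0, 10 and 100 μg/mL or more, triplicate; untreated and saponin controls. 24 h at 37 °C, 5% CO₂. 1.0 μCi ³H-thymidine added, incorporation read by β-counting as % of untreated. Highest nontoxic concentration estimated.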

[6] = Antiproliferative activity against concanavalin A-stimulated BALB/c mouse splenocytes after 72 hrs by AlamarBlue assay; type: cell-based; details: Splenocyte
Outline: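 Splenocytes from BALB/c mice at 5 × 10⁶ cells/well in RPMI-1640 with 10% FBS, stimulated with 2.0 μg/mL concanavalin A. Compounds in DMSO, six concentrations in triplicate. Controls: con A alone, no con A, and con A plus 0.01 μg/mL cyclosporin A. 72 h at 37 °C, 5% CO₂. AlamarBlue for 1 h, fluorescence ex 530/em 590 nm. IC50 by nonlinear regression.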

Trypanosoma cruzi [7] = experiment: Antitrypanosomal activity against epimastigotes of Trypanosoma cruzi Y in axenic culture assessed as parasite motility after 11 days; details: 264 h
Cathepsin S = Cathepsin S (Homo sapiens, UniProt P25774); experiment: Inhibition of recombinant cathepsin S using ZFR-pNA as substrate preincubated for 45 mins
Sequence of Cathepsin S (P25774 whole entry): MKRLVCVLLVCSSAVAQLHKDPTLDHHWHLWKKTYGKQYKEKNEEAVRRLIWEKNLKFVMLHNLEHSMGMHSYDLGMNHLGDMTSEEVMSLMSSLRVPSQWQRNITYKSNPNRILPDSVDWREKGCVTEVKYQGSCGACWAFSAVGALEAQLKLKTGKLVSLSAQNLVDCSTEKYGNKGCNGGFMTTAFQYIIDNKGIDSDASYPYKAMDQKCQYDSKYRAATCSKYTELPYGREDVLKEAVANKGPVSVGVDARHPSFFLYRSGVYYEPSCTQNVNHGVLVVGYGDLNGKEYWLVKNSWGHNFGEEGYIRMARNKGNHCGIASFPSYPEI
Outline: (§2)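 Recombinant cathepsin L or S activated with 1 mM DTT in 0.1 M acetate pH 5.5. Preincubated 45 min at room temperature with compound in phosphate buffer with 0.1% BSA, 1 mM EDTA and 0.001% Tween. Z-FR-pNA added, reaction 5 min; final 30 nM enzyme and 5.0 μM substrate. Triplicate runs; IC50 from at least seven concentrations.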

[8] = Selectivity index, ratio of IC50 for concanavalin A-stimulated BALB/c mouse splenocytes to IC50 for trypomastigotes of Trypanosoma cruzi Y infected in mouse peritoneal macrophages
Outline: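 Ratio of splenocyte IC50 to IC50 against intracellular parasites in Y strain-infected peritoneal macrophages (4-day assay).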

Procathepsin L [9] = biological target: T2, Procathepsin L (Homo sapiens, UniProt P07711); experiment: Inhibition of recombinant cathepsin L using ZFR-pNA as substrate at 100 uM preincubated for 45 mins; outline: as §2
Target sequence in this assay (P07711 114-333 limits assumed): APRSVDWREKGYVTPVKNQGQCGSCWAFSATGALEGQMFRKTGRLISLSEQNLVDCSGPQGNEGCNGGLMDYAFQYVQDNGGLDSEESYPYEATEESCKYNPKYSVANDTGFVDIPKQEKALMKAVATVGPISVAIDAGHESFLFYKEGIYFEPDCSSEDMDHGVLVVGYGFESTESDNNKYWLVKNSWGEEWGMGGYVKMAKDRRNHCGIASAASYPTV

Trypanosoma cruzi [10] = experiment: Antitrypanosomal activity against trypomastigotes of Trypanosoma cruzi Y infected in mouse peritoneal macrophages assessed as reduction of intracellular parasite level after 4 days; type: functional, organism-based; details: 96 h
Outline: (§3)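 Peritoneal exudate macrophages, 2 × 10⁵/well on coverslips, infected with Y strain trypomastigotes at 10 parasites per macrophage for 2 h, then washed. Compound in DMSO added for 6 h, medium replaced, culture continued 4 days. After methanol fixation and Giemsa staining, 100 cells per slide counted for % infected macrophages and amastigotes per cell. IC50 based on % infected cells versus untreated.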

Procathepsin L [11] = biological target: T2, Procathepsin L; experiment: Inhibition of recombinant cathepsin L using ZFR-pNA as substrate preincubated for 45 mins; outline: as §2
Target sequence in this assay (P07711 whole entry): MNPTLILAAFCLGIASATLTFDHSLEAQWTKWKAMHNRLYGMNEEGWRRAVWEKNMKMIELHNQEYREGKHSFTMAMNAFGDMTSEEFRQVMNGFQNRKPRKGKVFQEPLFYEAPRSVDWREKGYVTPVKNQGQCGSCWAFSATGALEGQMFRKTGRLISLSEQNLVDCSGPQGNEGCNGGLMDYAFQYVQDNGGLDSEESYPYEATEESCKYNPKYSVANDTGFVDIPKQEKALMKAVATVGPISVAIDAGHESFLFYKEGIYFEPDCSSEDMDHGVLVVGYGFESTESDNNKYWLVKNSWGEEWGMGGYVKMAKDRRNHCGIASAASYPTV

[12] = biological target: Cruzipain (Trypanosoma cruzi) (UniProt P25779); experiment: Inhibition of Trypanosoma cruzi recombinant cruzain using Z-FR-AMC as substrate at 20 uM preincubated for 10 mins before substrate addition in presence of 0.01% of Triton X-100
Outline: (§4)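 Recombinant cruzain preincubated 10 min at room temperature with compound (DMSO) in phosphate buffer containing EDTA, 100 mM NaCl and DTT. Z-FR-AMC then added; final 0.5 nM enzyme and 2 μM substrate. Fluorescence read at 1, 5 and 10 min; % inhibition versus no-inhibitor control. Single-point values are triplicate means; IC50 by nonlinear regression from multiple concentrations. Some runs used 0.01% Triton X-100.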

Trypanosoma cruzi [13] = experiment: Antitrypanosomal activity against trypomastigotes of Trypanosoma cruzi Y infected in mouse peritoneal macrophages assessed as reduction of intracellular parasite level at 10 uM after 4 days; type: functional, organism-based; outline: as §3
Mus musculus [14] = experiment: Toxicity in BALB/c mouse assessed as reduction in body weight at 250 umol/kg, po qd for 5 days; type: organism-based; details: in vivo, 120 h
Cruzipain [15] = biological target: T1, Cruzipain; experiment: Inhibition of Trypanosoma cruzi recombinant cruzain using Z-FR-AMC as substrate preincubated for 10 mins before substrate addition; details: read-out: IC50; outline: as §4
Trypanosoma cruzi [16] = experiment: Inhibition of trypomastigotes of Trypanosoma cruzi Y invasion to mouse peritoneal macrophages at 50 uM […]; type: functional, organism-based
Trypanosoma cruzi [17] = experiment: Antitrypanosomal activity against epimastigotes of Trypanosoma cruzi Y assessed as reduction of proteolytic activity using gelatin as substrate after 48 hrs by zymography assays
Mus musculus [18] = experiment: Toxicity in BALB/c mouse assessed as mortality at 250 umol/kg, po qd for 5 days; type: organism-based; details: in vivo, 120 h
Outline: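 Female BALB/c mice, 6–8 weeks old, were infected i.p. with 10⁴ Y strain bloodstream trypomastigotes in saline and randomly grouped, six per group. From day 5 postinfection, drug was given orally by gavage at 250 μmol/kg once daily for five consecutive days. Blood parasites were counted by hemocytometer, and survival was followed for one month. Untreated and benznidazole-treated infected mice served as controls.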

Trypanosoma cruzi [19] = experiment: Induction of ultrastructural alteration of trypomastigotes of Trypanosoma cruzi Y at 3.9 uM by scanning electron microscopy; type: functional, organism-based
Outline: (§5)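 Y strain bloodstream trypomastigotes and infected macrophages exposed to 3.9 μM compound, then examined by transmission and scanning electron microscopy.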

Trypanosoma cruzi [20] = experiment: Antitrypanosomal activity against trypomastigotes of Trypanosoma cruzi Y infected in BALB/c mouse assessed as reduction of blood parasite level at 250 umol/kg, po qd for 5 days; type: functional; design: scale not given: the % may be the effect or the level left
Outline: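 Female BALB/c mice, 6–8 weeks old, infected ip with 10⁴ Y strain bloodstream trypomastigotes in saline; six mice per group. From day 5 postinfection, 250 μmol/kg given orally by gavage once daily for 5 days. Fresh-blood parasitemia counted in a hemocytometer. Reduction = (vehicle − treated)/vehicle × 100, using day 5 of treatment; two independent experiments.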

Trypanosoma cruzi [21] = experiment: Induction of ultrastructural alteration of trypomastigotes of Trypanosoma cruzi Y at 3.9 uM by transmission electron microscopy; type: functional, organism-based; outline: as §5

Row | inhibition [3] | SMILES | pIC50 (Trypanosoma cruzi [4]) | MNTC at 24 h [5] [µg/mL] | pIC50 [6] | highest nontoxic concentration [5] [µM] | pIC50 (Trypanosoma cruzi [7]) | pIC50 (Cathepsin S) | Ratio IC50 [8] | inhibition (Procathepsin L [9]) [%] | pIC50 (Trypanosoma cruzi [10]) | pIC50 (Procathepsin L [11]) | Activity (Trypanosoma cruzi [13]) | Activity (Trypanosoma cruzi [20]) [%] | other results
1 | – | Cc1ccc(SC/C=N/N=C2\NC(=O)C(C)S2)cc1 (configuration not stated) | – | – | – | – | – | – | – | – | – | – | – | – | pIC50 (Trypanosoma cruzi [1]): 4.09
2 | inactive | C/C(COc1ccccc1)=N\Nc1nc(-c2ccccc2)cs1 | 4.71 | 50 | – | – | – | – | – | – | – | – | – | – | pIC50 (Cruzipain [2]): < 4.70
3 | 0% | C/C(COc1ccccc1)=N\N=C1/NC(=O)CS1 | 4.72 | > 100 | 4.01 | > 200 | 4.63 | < 4.00 | 10 | 1 | 4.71 | < 4.00 | – | – | –
4 | – | O=C(Cn1ccnc1[N+](=O)[O-])NCc1ccccc1 [BENZNIDAZOLE] | 5.21 | – | – | – | 5.18 | – | – | – | 4.86 | – | Active | >99 | –

Row | SMILES | inhibition [3] | pIC50 (Trypanosoma cruzi [4]) | MNTC at 24 h [5] [µg/mL] | pIC50 [6] | highest nontoxic concentration [5] [µM] | pIC50 (Trypanosoma cruzi [7]) | pIC50 (Cathepsin S) | Ratio IC50 [8] | inhibition (Procathepsin L [9]) [%] | pIC50 (Trypanosoma cruzi [10]) | pIC50 (Procathepsin L [11]) | Activity (Trypanosoma cruzi [13]) | Activity (Trypanosoma cruzi [20]) [%] | other results
5 | C/C(COc1ccccc1)=N\N=C1\SC(C(C)C)C(=O)N1c1ccccc1 (racemic) | 78% | 5.21 | > 100 | < 3.58 | > 262 | 5.31 | < 4.00 | 25 | 10 | 5.00 | < 4.00 | Active | 89.6 | inhibition [12]: 81%; Activity (Mus musculus [14]): Non-toxic; pIC50 (Cruzipain [15]): 5.18; inhibition (Trypanosoma cruzi [16]): Active; Activity (Trypanosoma cruzi [17]): Dose-dependent effect; Activity (Mus musculus [18]): Non-toxic; Activity (Trypanosoma cruzi [19]): Active; Activity (Trypanosoma cruzi [21]): Active

Reference: ChEMBL document CHEMBL2176891, “Structural investigation of anti-Trypanosoma cruzi 2-iminothiazolidin-4-ones allows the identification of agents with efficacy in infected mice” (J Med Chem, 2012)
